According to ChEMBL document CHEMBL2176900, “Design and synthesis of a novel series of bicyclic heterocycles as potent γ-secretase modulators” (J Med Chem, 2012):
pIC50: −log10 of the molar value.

What was measured:
Mus musculus [1] = test: Antialzheimer activity in CD1 mouse assessed as reduction in amyloid beta 42 level in brain at 30 mg/kg, po at 4 hrs by ELISA relative to control; format: functional
How it was run: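 Screening used fasted male CD1 mice dosed once orally at 30 mg/kg as a suspension in 20% Captisol in water. Mice were killed at 4 h. Aβ42 in the DEA-soluble hemisphere extract was measured by sandwich ELISA. Values are the mean of at least six animals, as % lowering versus untreated mice; a reduction above 20% counts as significant.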

Cytochrome P450 3A4 = Cytochrome P450 3A4 (Homo sapiens, UniProt P08684); test: Inhibition of CYP3A4 in human liver microsomes using midazolam as substrate; format: ADME, Microsome
Mus musculus [2] = test: Antialzheimer activity in CD1 mouse assessed as amyloid beta 42 level in brain at 10 mg/kg, po at 24 hrs by ELISA relative to control; format: functional
How it was run: (§1)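 Male CD1 SPF mice, fasted overnight, got a single oral dose of 10 or 30 mg/kg. At each time point the right brain hemisphere was homogenized in 0.4% DEA/50 mM NaCl with protease inhibitors and spun at 221300g for 50 min. The supernatant was neutralized with Tris-HCl pH 6.8. Aβ38 or Aβ42 was read by sandwich ELISA with a fluorogenic peroxidase substrate (ex 320/em 420 nm). Results are mean % change versus T = 0 h, n = 4.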

Canis familiaris [3] = test: Antialzheimer activity in beagle dog assessed as amyloid beta 42 level in cerebrospinal fluid at 20 mg/kg, po at 24 hrs by ELISA relative to control
[4] = Oral bioavailability in beagle dog at 5 mg/kg; format: ADME, organism-based, Canis lupus familiaris; details: in vivo
Rattus norvegicus [5] = test: Antialzheimer activity in Sprague-Dawley rat assessed as amyloid beta 38 level in brain at 10 mg/kg, po at 4 hrs by ELISA relative to control; format: functional
How it was run: (§2)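 Male Sprague-Dawley rats (180-220 g), fasted overnight, were given 10 mg/kg by gastric intubation as a 5 mg/mL suspension in 0.5% methocellulose. At 2, 4, 7 and 25 h, 50 μL CSF was taken from the cisterna magna under isoflurane, then brain was collected. Aβ37/38/40/42 were measured by MesoScale Discovery sandwich immunoassays. Results are mean % change versus T = 0 h, n = 5.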

[6] = Plasma concentration in Sprague-Dawley rat at 10 mg/kg, po at 4 hrs by LC-MS/MS analysis; format: ADME, organism-based; set-up: dose 10 mg/kg, route oral
How it was run: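 Overnight-fasted male Sprague-Dawley rats (180–220 g) were given 10 mg/kg by gastric intubation of a 5 mg/mL suspension in 0.5% methocellulose. Blood was collected after decapitation at 2, 4, 7 and 25 h under isoflurane anaesthesia. Plasma compound was measured as in the mouse assay, n = 5.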

Plasma [7] = test: Plasma concentration in CD1 mouse at 30 mg/kg, po at 48 hrs by LC-MS/MS analysis; format: ADME, organism-based; set-up: dose 30 mg/kg, route oral; details: in vivo, BLD = below limit of detection
How it was run: (§3)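 Mice received a single 10 or 30 mg/kg oral dose. Plasma was sampled at several time points up to 48 h, with EDTA plasma obtained by centrifugation at 1900g, 10 min, 4 °C. Compound was quantified by LC-MS/MS, n = 4.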

[8] = Plasma concentration in CD1 mouse at 10 mg/kg, po at 8 hrs by LC-MS/MS analysis; format: ADME, organism-based; set-up: dose 10 mg/kg, route oral; how it was run: as §3
Rattus norvegicus [9] = test: Antialzheimer activity in Sprague-Dawley rat assessed as amyloid beta 40 level in CSF at 10 mg/kg, po at 25 hrs by ELISA relative to control; format: functional; how it was run: as §2
Rattus norvegicus [10] = test: Antialzheimer activity in Sprague-Dawley rat assessed as amyloid beta 38 level in brain at 10 mg/kg, po at 7 hrs by ELISA relative to control; format: functional; how it was run: as §2
Rattus norvegicus [11] = test: Antialzheimer activity in Sprague-Dawley rat assessed as amyloid beta 42 level in brain at 10 mg/kg, po at 25 hrs by ELISA relative to control; format: functional; how it was run: as §2
Mus musculus [12] = test: Antialzheimer activity in CD1 mouse assessed as amyloid beta 42 level in brain at 10 mg/kg, po at 4 hrs by ELISA relative to control; format: functional; how it was run: as §1
Rattus norvegicus [13] = test: Antialzheimer activity in Sprague-Dawley rat assessed as amyloid beta 40 level in CSF at 10 mg/kg, po at 7 hrs by ELISA relative to control; format: functional; how it was run: as §2
Canis familiaris [14] = test: Antialzheimer activity in beagle dog assessed as amyloid beta 40 level in cerebrospinal fluid at 20 mg/kg, po at 4 hrs by ELISA relative to control
[15] = Drug uptake in CD1 mouse brain at 30 mg/kg, po at 8 hrs by LC-MS/MS analysis; format: ADME, organism-based; set-up: dose 30 mg/kg, route oral; details: read-out: Drug uptake
How it was run: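 Overnight-fasted male CD1 mice received one oral dose (10 or 30 mg/kg) in 20% Captisol. After sacrifice, the left brain hemisphere was stored at −18 °C. Compound level was quantified by a qualified LC-MS/MS method, alongside EDTA plasma spun at 1900g, 4 °C. n = 4 per time point.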

[16] = biological target: T1, Neuromedin-K receptor (Homo sapiens) (UniProt P29371); test: Inhibition of NK3 receptor at 10 uM
T1 sequence (whole entry): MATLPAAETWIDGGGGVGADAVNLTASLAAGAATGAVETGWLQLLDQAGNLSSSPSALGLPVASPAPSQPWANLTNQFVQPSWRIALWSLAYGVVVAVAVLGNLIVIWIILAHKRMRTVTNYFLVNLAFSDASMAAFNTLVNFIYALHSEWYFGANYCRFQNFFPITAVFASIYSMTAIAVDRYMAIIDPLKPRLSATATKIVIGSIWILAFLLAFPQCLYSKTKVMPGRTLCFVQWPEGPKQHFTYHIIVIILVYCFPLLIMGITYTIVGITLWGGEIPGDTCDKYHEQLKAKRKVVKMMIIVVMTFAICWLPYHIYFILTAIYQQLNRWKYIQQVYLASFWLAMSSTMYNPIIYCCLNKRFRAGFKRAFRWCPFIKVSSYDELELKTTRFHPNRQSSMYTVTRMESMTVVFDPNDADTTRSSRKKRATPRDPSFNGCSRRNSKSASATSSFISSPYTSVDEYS

Rattus norvegicus [17] = test: Antialzheimer activity in Sprague-Dawley rat assessed as amyloid beta 37 level in CSF at 10 mg/kg, po at 2 hrs by ELISA relative to control; format: functional; how it was run: as §2
[18] = Thermodynamic solubility in buffer at pH 4; format: physicochemical; details: read-out: Therm_solubility
How it was run: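 Thermodynamic solubility was measured in pH 4.0 and pH 7.4 buffers, 0.01 N HCl, and fasted-state and fed-state simulated intestinal fluids (FaSSIF, FeSSIF). Results are in […].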

Plasma [19] = test: Plasma concentration in CD1 mouse at 10 mg/kg, po at 48 hrs by LC-MS/MS analysis; format: ADME, organism-based; set-up: dose 10 mg/kg, route oral; details: in vivo, BLD = below limit of detection; how it was run: as §3
[20] = Plasma concentration in beagle dog at 20 mg/kg, po at 4 hrs; format: ADME, organism-based, Canis lupus familiaris; set-up: dose 20 mg/kg, route oral

Sequence of Cytochrome P450 3A4 (P08684 whole entry): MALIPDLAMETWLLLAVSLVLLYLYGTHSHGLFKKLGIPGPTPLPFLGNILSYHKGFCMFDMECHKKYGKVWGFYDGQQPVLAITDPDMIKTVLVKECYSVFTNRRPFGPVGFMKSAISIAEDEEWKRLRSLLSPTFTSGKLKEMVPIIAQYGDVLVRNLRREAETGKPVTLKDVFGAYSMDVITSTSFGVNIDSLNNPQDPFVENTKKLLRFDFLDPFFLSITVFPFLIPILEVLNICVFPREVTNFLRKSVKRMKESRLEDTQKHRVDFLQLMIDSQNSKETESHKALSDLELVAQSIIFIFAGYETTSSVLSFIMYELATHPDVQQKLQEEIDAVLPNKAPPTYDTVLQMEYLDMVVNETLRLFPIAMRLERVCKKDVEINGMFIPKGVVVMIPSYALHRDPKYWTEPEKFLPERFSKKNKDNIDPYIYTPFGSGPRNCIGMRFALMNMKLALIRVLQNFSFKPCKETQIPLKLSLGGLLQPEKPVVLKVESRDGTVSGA

Compound: COc1nc(Nc2cccc3c2nc(-c2ccc(F)cc2)n3C)ccc1-n1cnc(C)c1
- inhibition in vivo at 30 mg/kg (Mus musculus [1]): 62%
- pIC50 (Cytochrome P450 3A4): 5.06
- Activity (Mus musculus [2]): 94%
- Activity (Canis familiaris [3]): 89%
- bioavailability [4]: 64%
- Activity (Rattus norvegicus [5]): 114%
- concentration at 4 h [6]: 4.4 µM
- Cp (Plasma [7]): BLD
- concentration at 8 h [8]: 2.7 µM
- Activity (Rattus norvegicus [9]): 83%
- Activity (Rattus norvegicus [10]): 127%
- Activity (Rattus norvegicus [11]): 92%
- Activity (Mus musculus [12]): 49%
- Activity (Rattus norvegicus [13]): 56%
- Activity (Canis familiaris [14]): 89%
- concentration at 8 h [15]: 12 µM
- inhibition [16]: 71%
- Activity (Rattus norvegicus [17]): 735%
- solubility thermodynamic [18]: < 1 µg/mL
- Cp (Plasma [19]): BLD
- concentration at 4 h [20]: 4.1 µM
